Test results reported in ChEMBL document CHEMBL1145965, “4-Substituted 4-hydroxycyclohexa-2,5-dien-1-ones with selective activities against colon and renal cancer cell lines” (J Med Chem, 2003).

How the values were obtained:
[1] = test system: Panel NCI-60 (60 carcinoma cell lines); experiment: In vitro mean growth inhibitory activity against 60-cell panel; assay type: functional; settings: Homo sapiens
[2] = test system: Panel NCI-60 (60 carcinoma cell lines); experiment: In vitro mean growth lethal concentration against 60-cell panel; assay type: functional; settings: Homo sapiens, read-out: Mean LC50
[3] = test system: Panel NCI-60 (60 carcinoma cell lines); experiment: In vitro mean growth lethal concentration in colon subpanel against 60-cell panel; assay type: functional; settings: Homo sapiens, read-out: Mean LC50
[4] = test system: Panel NCI-60 (60 carcinoma cell lines); experiment: In vitro mean growth lethal concentration in renal subpanel against 60-cell panel; assay type: functional; settings: Homo sapiens, read-out: Mean LC50
ACHN = experiment: In vitro lethal concentration against most sensitive ACHN cell line; assay type: functional; settings: Homo sapiens, read-out: LC50 (the source's name)
HCT-116 [5] = experiment: In vitro lethal concentration against most sensitive colon HCT116 cell line; assay type: functional; settings: Homo sapiens, read-out: LC50 (the source's name)
SW-620 = experiment: In vitro lethal concentration against least sensitive colon SW-620 cell line; assay type: functional; settings: Homo sapiens, read-out: LC50 (the source's name)
HCT-116 [6] = experiment: Inhibitory activity against HCT116 colon cancer cell line; assay type: functional, cell-based; settings: Homo sapiens
Summary of the method: (§1)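 Cells grown in RPMI 1640 with 2 mM L-glutamine and 10% fetal calf serum, 37 °C, 5% CO2. Seeded at 5 × 10³ per well, 24 h adherence, then drug 0.1 nM–100 μM final (n = 8; DMSO stocks, dilutions in medium) for 72 h.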

HT-29 = experiment: Inhibitory activity against HT-29 colon cancer cell line; assay type: functional, cell-based; settings: Homo sapiens; summary of the method: as §1
MCF7 = experiment: Inhibitory activity against MCF-7 mammary carcinoma cell line; assay type: functional, cell-based; settings: Homo sapiens; summary of the method: as §1
MDA-MB-468 = experiment: Inhibitory activity against MDA-468 mammary carcinoma cell line; assay type: functional, cell-based; settings: Homo sapiens; summary of the method: as §1
A549 = experiment: Inhibitory activity against A549 lung adenocarcinoma cell line; assay type: functional, cell-based; settings: Homo sapiens; summary of the method: as §1

SMILES	GI50 [1] [µM]	CC50 [2] [µM]	CC50 [3] [µM]	CC50 [4] [µM]	CC50 (ACHN) [µM]	CC50 (HCT-116 [5]) [µM]	CC50 (SW-620) [µM]	IC50 (HCT-116 [6]) [µM]	IC50 (HT-29) [µM]	IC50 (MCF7) [µM]	IC50 (MDA-MB-468) [µM]	IC50 (A549) [µM]
O=C1C=CC(O)(c2ccccc2)C=C1	2.29	21.9	10.6	16.7	5.5	6.31	51.3	2.22	3.63			
COc1ccc2nc(C3(OC)C=CC(=NS(=O)(=O)c4ccc(C)cc4)C=C3)sc2c1 (stereo unspecified)	1.91	18.6	13.2	11.2	8.32	5.01	77.6					
COC1(c2nc3ccc(F)cc3s2)C=CC(=NS(=O)(=O)c2ccc(C)cc2)C=C1 (stereo unspecified)	1.74	30.2	25.6	19.1	> 100	5.25	> 100					
O=C1/C(=C\c2ccccc2)CC(O)(c2nc3ccccc3s2)C/C1=C/c1ccccc1 (stereo unspecified)	2.69	47.9	17.4	37.2	30.9	5.37	> 100					
O=C1C=CC(O)(c2cnc3ccccc3c2)C=C1	1.07	15.8	15.8	9.66	15.1	4.26	> 100	0.72	0.97	0.77	1.7	
O=C1C=CC(O)(c2cc3ccccc3s2)c2ccccc21 (stereo unspecified)	2.29	70.8	> 100	> 100	> 100	> 100	> 100					
O=C1C=CC(O)(c2nc3ccccc3s2)C(Cl)=C1 (stereo unspecified)	0.46	6.31	2.31	1.8	0.58	0.68	> 100					
COC1(c2nc3ccc(C)cc3s2)C=CC(=NS(=O)(=O)c2ccc(C)cc2)C=C1 (stereo unspecified)	1.2	19.5	9.92	10.6	6.92	1.78	95.5					
O=C1C=CC(O)(c2nc3ccccc3o2)C=C1	0.46	7.08	1.13	1.64	4.9	0.87	> 100	0.18	0.29	0.39	0.35	2.33
O=C1C=CC(O)(c2cc3ccccc3o2)C=C1	0.52	7.24	3.66	2.4	1	0.6	> 100	0.16	0.42			2.3
O=C1C=CC(O)(c2nccs2)C=C1	1.35	14.5	14.5	9.17	7.94	4.9	26.3	0.62	0.72			
O=C1C=CC(O)(c2cc3ccccc3s2)C=C1	0.25	5.75	1.69	1.4	0.33	0.6	> 100	0.17	0.55			2.43
O=C1C=CC(O)(c2cc3ccccc3o2)c2ccccc21 (stereo unspecified)	0.74	7.76	7.76	6.48	5.75	4.9	3.55					
O=C1CCC(O)(c2nc3ccccc3s2)CC1	> 100	> 100	> 100	> 100	> 100	> 100	> 100					
O=C1C=CC(O)(c2cccc3ccccc23)C=C1	1.82	25.7	12.2	17	13.2	5.37	> 100	0.42	1.36	0.78	1.77	
O=C1C=CC(O)(c2cccs2)C=C1	1.78	30.9	32.5	14.4	35.5	5.89	> 100	0.66	1.25	0.57	0.72	
O=C1C=CC(O)(c2ccccn2)C=C1	1.91	20.4	6.9	11.3	8.91	5.24	> 100	0.55	0.46	0.72	1.5	
COC1(c2nc3ccccc3s2)C=CC(=NS(=O)(=O)c2ccc(C)cc2)C=C1 (stereo unspecified)	15.5	83.2	> 100	> 100	> 100	44.7	> 100					
COC1(c2nc3c(F)cccc3s2)C=CC(=NS(=O)(=O)c2ccc(C)cc2)C=C1 (stereo unspecified)	2.57	27.5	26.9	14.4	7.59	57.5	67.6					
O=C1C=CC(O)(c2ccc3ccccc3c2)C=C1	0.81	11.7	6.58	4.68	7.76	4.47	> 100	0.82	2.5	1.3	1.4	
CC1=CC(O)(c2nc3ccccc3s2)C=C(C)C1=O	38.2	> 100	> 100	> 100	> 100	> 100	> 100					
Oc1ccc(-c2nc3ccccc3s2)cc1	33.9	> 100	> 100	> 100	> 100	> 100	> 100			69.4	0.4	
